ChEMBL document CHEMBL2396544, “1,4-Diaryl-substituted triazoles as cyclooxygenase-2 inhibitors: Synthesis, biological evaluation and molecular modeling studies” (Bioorg Med Chem, 2013)

Experiments:
[1] = target: T1, Prostaglandin G/H synthase 1 (Ovis aries, UniProt P05979); assay: Inhibition of ovine COX1 by fluorescence assay
T1 sequence (P05979 whole entry): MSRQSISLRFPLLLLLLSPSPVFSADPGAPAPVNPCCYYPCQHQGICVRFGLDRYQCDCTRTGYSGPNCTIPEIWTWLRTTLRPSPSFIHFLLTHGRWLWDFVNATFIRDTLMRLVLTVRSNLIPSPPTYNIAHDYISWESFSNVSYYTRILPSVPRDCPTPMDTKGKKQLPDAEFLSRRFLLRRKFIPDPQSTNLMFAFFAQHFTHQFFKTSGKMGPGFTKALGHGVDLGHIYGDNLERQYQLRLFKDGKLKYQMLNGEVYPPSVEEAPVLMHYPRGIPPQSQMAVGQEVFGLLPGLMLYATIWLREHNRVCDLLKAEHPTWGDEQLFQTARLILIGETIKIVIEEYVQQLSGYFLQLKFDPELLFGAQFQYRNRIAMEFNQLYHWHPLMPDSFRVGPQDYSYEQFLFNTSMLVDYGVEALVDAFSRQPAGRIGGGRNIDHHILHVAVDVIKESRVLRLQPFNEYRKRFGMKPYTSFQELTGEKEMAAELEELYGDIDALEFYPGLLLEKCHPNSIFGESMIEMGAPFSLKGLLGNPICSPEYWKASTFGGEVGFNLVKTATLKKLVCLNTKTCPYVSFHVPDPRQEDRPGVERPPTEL
How it was run: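 Ovine COX-1 tested in vitro with a fluorescent COX-1/COX-2 inhibitor screening kit. Each value is the mean of three determinations, with deviation from the mean under 10%.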

[2] = Selectivity index, ratio of IC50 for ovine COX1 to IC50 for human recombinant COX2
How it was run: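 Ovine COX-1 and human recombinant COX-2 tested in parallel with a fluorescent COX inhibitor screening kit. […] The index is the COX-1 IC50 divided by the COX-2 IC50.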

[3] = target: T2, Prostaglandin G/H synthase 2 (Homo sapiens, UniProt P35354); assay: Inhibition of human recombinant COX2 by fluorescence assay
T2 sequence (P35354 whole entry): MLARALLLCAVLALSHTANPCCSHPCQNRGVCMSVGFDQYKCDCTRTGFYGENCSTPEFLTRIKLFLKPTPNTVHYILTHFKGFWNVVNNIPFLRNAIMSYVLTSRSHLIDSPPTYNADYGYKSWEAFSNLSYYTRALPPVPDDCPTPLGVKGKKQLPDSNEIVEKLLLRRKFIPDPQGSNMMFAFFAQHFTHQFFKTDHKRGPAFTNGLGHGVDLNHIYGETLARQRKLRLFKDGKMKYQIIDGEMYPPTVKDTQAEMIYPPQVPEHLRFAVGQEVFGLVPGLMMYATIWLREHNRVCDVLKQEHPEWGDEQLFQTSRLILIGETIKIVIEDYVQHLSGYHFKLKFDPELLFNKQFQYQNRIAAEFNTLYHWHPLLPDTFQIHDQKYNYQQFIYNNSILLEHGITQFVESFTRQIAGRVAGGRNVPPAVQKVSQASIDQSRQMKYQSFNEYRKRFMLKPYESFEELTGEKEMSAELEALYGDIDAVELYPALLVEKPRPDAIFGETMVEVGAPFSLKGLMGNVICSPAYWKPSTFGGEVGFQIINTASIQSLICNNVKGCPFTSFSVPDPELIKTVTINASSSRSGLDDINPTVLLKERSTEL

IC50 [1]	Ratio IC50 [2]	IC50 [3]	Structure (SMILES)
21 µM	16.1	1.3 µM	NS(=O)(=O)c1ccc(-n2cc(-c3ccc(Cl)cc3)nn2)cc1
20 µM	13.3	1.5 µM	NS(=O)(=O)c1ccc(Cn2cc(-c3ccc(F)cc3)nn2)cc1
65 µM	4.6	14 µM	Cc1ccc(-c2cn(-c3ccc(S(N)(=O)=O)cc3)nn2)cc1
> 100 µM	> 77	1.3 µM	NS(=O)(=O)c1ccc(-n2cc(-c3ccccc3)nn2)cc1
39 µM	6	6.5 µM	NS(=O)(=O)c1ccc(Cn2cc(-c3ccccc3)nn2)cc1
> 100 µM	> 29	3.4 µM	Cc1ccc(-c2cn(CCc3ccc(S(N)(=O)=O)cc3)nn2)cc1
> 100 µM	> 3.6	28 µM	NS(=O)(=O)c1ccc(Cn2cc(-c3ccc(Cl)cc3)nn2)cc1
> 100 µM	> 7.7	13 µM	COc1ccc(-c2cn(Cc3ccc(S(N)(=O)=O)cc3)nn2)cc1
> 100 µM	> 91	1.1 µM	NS(=O)(=O)c1ccc(CCn2cc(-c3ccccc3)nn2)cc1
> 100 µM	> 588	0.17 µM	NS(=O)(=O)c1ccc(CCn2cc(-c3ccc(Cl)cc3)nn2)cc1
> 100 µM	> 100	1 µM	NS(=O)(=O)c1ccc(CCn2cc(-c3ccc(F)cc3)nn2)cc1
> 100 µM	> 7.4	13.5 µM	NS(=O)(=O)c1ccc(-n2cc(-c3ccc(F)cc3)nn2)cc1
> 100 µM	> 83	1.2 µM	Cc1ccc(-c2cn(Cc3ccc(S(N)(=O)=O)cc3)nn2)cc1
> 100 µM	> 3.7	27 µM	COc1ccc(-c2cn(CCc3ccc(S(N)(=O)=O)cc3)nn2)cc1
> 100 µM	> 9.1	11 µM	COc1ccc(-c2cn(-c3ccc(S(N)(=O)=O)cc3)nn2)cc1
